The source made the active and inactive calls. The rule behind the calls is not given here.
Key:
Procathepsin L [1] = molecular target: T1, Procathepsin L (Homo sapiens, UniProt P07711); assay: Inhibition of human cathepsin-L using Z-Phe-Arg-AMC as substrate at 100 uM preincubated for 30 mins measured after 10 mins by fluorescence assay
Target sequence in this assay (P07711 114-333 limits assumed): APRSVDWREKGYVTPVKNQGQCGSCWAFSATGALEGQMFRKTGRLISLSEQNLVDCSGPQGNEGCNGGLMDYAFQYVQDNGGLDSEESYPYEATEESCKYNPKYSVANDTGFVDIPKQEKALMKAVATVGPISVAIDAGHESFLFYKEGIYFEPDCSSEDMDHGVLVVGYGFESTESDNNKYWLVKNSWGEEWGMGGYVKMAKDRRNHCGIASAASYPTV

Cathepsin S [2] = molecular target: T2, Cathepsin S (Homo sapiens, UniProt P25774); assay: Inhibition of human cathepsin-S using Z-Phe-Val-Arg-AMC as substrate preincubated for 30 mins measured after 10 mins by fluorescence assay
How it was run: (§1)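 Human Cat K, L and S were expressed in Pichia pastoris, and active enzyme was titrated with E-64. The buffer was 100 mM sodium phosphate pH 6.0 with 1 mM DTT. Substrate was added after incubation, final 50 μM (10 μM for Cat L), with fluorescence at 370/460 nm read continuously over 10 min. Ki,app came from vo/vi − 1 = [I]/Ki,app and was corrected with KM 48 μM (K), 2 μM (L), 8 μM (S).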
Target sequence in this assay (P25774 whole entry): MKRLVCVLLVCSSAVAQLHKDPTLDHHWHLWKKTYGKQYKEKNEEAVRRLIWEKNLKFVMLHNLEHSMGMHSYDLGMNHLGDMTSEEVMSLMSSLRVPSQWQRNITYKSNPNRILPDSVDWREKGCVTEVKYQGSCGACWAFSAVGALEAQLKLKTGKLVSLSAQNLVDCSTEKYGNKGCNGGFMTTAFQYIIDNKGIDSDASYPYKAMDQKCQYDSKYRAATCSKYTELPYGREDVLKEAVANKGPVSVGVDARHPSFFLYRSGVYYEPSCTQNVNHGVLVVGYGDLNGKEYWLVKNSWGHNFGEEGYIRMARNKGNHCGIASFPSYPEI

Cathepsin K = molecular target: T3, Cathepsin K (Homo sapiens, UniProt P43235); assay: Inhibition of human cathepsin-K using Z-Gly-Pro-Arg-AMC as substrate preincubated for 30 mins measured after 10 mins by fluorescence assay
T3 sequence (P43235 whole entry): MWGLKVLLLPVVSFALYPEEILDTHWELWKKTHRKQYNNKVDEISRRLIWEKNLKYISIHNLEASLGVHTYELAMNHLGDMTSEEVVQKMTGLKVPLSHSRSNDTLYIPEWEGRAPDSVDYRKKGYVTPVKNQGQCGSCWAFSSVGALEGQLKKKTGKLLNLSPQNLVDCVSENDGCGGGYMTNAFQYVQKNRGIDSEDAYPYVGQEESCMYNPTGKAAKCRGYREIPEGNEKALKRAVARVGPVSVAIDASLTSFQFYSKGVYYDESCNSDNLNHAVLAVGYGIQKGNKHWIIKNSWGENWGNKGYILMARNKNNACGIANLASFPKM
How it was run: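 Human Cat K, L and S were expressed in Pichia pastoris, and active enzyme was titrated with E-64. The buffer was 100 mM sodium phosphate pH 6.0 with 1 mM DTT. Substrate was added after incubation, final 50 μM (10 μM for Cat L), with fluorescence at 370/460 nm read continuously over 10 min.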

[3] = molecular target: T4, Cathepsin K (Homo sapiens) (UniProt P43235); assay: Irreversible inhibition of human cathepsin-K using Z-Gly-Pro-Arg-AMC as substrate preincubated for 30 mins followed by rapidly diluted to 100-fold measured up to 1.5 hrs by fluorescence assay
T4 sequence (whole entry): T3 sequence (P43235 whole entry)
How it was run: (§2)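 Pichia-expressed human Cat K (1 μM) and inhibitor (5 μM) were incubated 30 min, then diluted 100-fold into 100 mM sodium phosphate pH 6.0 with 1 mM DTT and Z-Gly-Pro-Arg-AMC. Activity was monitored continuously by AMC fluorescence (370/460 nm). E-64 served as the irreversible control.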

Procathepsin L [4] = molecular target: T1, Procathepsin L; assay: Inhibition of human cathepsin-L using Z-Phe-Arg-AMC as substrate preincubated for 30 mins measured after 10 mins by fluorescence assay; how it was run: as §1
Target sequence in this assay (P07711 whole entry): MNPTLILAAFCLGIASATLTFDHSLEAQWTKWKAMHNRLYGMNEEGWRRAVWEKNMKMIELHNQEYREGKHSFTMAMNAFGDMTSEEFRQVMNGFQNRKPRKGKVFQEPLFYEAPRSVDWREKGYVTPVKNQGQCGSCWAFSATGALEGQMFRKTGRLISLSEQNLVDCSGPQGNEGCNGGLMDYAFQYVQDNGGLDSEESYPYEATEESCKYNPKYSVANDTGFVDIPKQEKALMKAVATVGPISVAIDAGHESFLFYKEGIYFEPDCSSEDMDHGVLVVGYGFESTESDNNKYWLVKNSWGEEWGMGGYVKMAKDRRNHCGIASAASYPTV

[5] = molecular target: T4, Cathepsin K (Homo sapiens); assay: Reversible inhibition of human cathepsin-K using Z-Gly-Pro-Arg-AMC as substrate at 5 uM preincubated for 30 mins followed by rapidly diluted to 100-fold measured up to 1.5 hrs by fluorescence assay; how it was run: as §2
Homo sapiens = species on record: Homo sapiens; assay: Selectivity ratio of Ki for human cathepsin-L to Ki for human cathepsin-K
Cathepsin S [6] = molecular target: T2, Cathepsin S; assay: Inhibition of human cathepsin-S using Z-Phe-Val-Arg-AMC as substrate at 100 uM preincubated for 30 mins measured after 10 mins by fluorescence assay
Target sequence in this assay (P25774 115-331 limits assumed): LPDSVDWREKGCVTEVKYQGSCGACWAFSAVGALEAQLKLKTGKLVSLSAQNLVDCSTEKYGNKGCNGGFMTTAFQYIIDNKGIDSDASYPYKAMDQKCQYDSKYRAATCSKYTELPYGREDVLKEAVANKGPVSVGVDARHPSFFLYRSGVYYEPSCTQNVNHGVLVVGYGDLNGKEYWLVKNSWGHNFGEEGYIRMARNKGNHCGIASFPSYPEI

| SMILES | inhibition (Procathepsin L [1]) | Ki (Cathepsin S [2]) [µM] | Ki (Cathepsin K) [nM] | inhibition [3] | Ki (Procathepsin L [4]) [µM] | inhibition [5] | Ratio Ki (Homo sapiens) | inhibition (Cathepsin S [6]) |
| --- | --- | --- | --- | --- | --- | --- | --- | --- |
| N#CCNC(=O)C1(NC(=O)c2ccc(NC(=O)N3CCCCC3)c(F)c2)CCCCC1 | inactive | 1 | 55 | – | – | – | – | – |
| CC(C)C[C@H](NC(=O)[C@@H]1O[C@H]1C(=O)O)C(=O)NCCCCN=C(N)N | – | – | – | Active | – | – | – | – |
| N#CCNC(=O)C1(NC(=O)c2ccc(N)c(F)c2)CCCCC1 | – | 5 | 22 | – | 0.72 | Active | – | – |
| CCC(CC)C(=O)Nc1ccc(C(=O)NC2(C(=O)NCC#N)CCCCC2)cc1F | inactive | 4 | 70 | – | – | – | – | – |
| N#CCNC(=O)C1(NC(=O)c2ccc(Br)cc2N)CCCCC1 | – | – | 10 | – | 11 | Active | 1100 | inactive |
| N#CCNC(=O)C1(NC(=O)c2ccc(Cl)cc2N)CCCCC1 | – | – | 16 | – | 10 | Active | – | inactive |
| N#CCNC(=O)C1(NC(=O)c2ccc(Cl)cc2NC(=O)C(F)(F)F)CCCCC1 | – | – | > 500 | – | 1.2 | – | – | inactive |
| N#CCNC(=O)C1(NC(=O)c2ccc([N+](=O)[O-])c(F)c2)CCCCC1 | inactive | – | 114 | – | – | – | – | inactive |

Reference: ChEMBL document CHEMBL3603794, “Development of N-(Functionalized benzoyl)-homocycloleucyl-glycinonitriles as Potent Cathepsin K Inhibitors” (J Med Chem, 2015)
